In publication PMC7413308 (ARKIVOC : free online journal of organic chemistry, 2018):
“Also recorded” adds a separate entry of the source. Like-named read-outs stand apart in the source and are kept apart here.

Tests used:
[1] = test system: rhesus monkeys; conditions: cited from earlier work
[2] = In vitro liver microsomal stability; type: in vitro ADME, dog; conditions: 4 μM compound, 37 °C, 30 minutes
[3] = test system: mice; conditions: cited from earlier work
[4] = test system: rats; conditions: cited from earlier work
[5] = In vitro liver microsomal stability; type: in vitro ADME, mouse; conditions: 4 μM compound, 37 °C, 30 minutes
[6] = MAM model of schizophrenia; cited from earlier work
[7] = test system: mice; experiment: 6 Hz electroshock seizure assay; type: in vivo
Outline: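 Mice received the test compound i.p. at 100 or 150 mg/kg, depending on the compound. At various time points after dosing, a 6 Hz electroshock lasting 3 seconds was delivered through a corneal electrode. Each animal was then observed for convulsions and scored as protected or not.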

[8] = test system: mice; experiment: Rotarod assay, i.p. dosing; type: in vivo; conditions: 100 mg/kg i.p., 30 minutes prior to testing, 6 rpm, n=8
Outline: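 Mice (n=8) were given the test compound at 100 mg/kg ip 30 minutes before being placed on a rod rotating at 6 rpm for a 1-minute trial. Any mouse that fell 3 times during the trial was scored as toxic (ataxic or sedated).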

[9] = test system: rats; experiment: Prepulse inhibition; type: in vivo; conditions: 30 mg/kg, IP, one hour before testing, PCP·HCl 1.5 mg/kg SC ten minutes prior to testing
Outline: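 Rats received the test compound at 30 mg/kg ip one hour before testing, then PCP·HCl (1.5 mg/kg, sc) ten minutes before testing to disrupt PPI. Startle to an auditory stimulus was measured with a non-startling auditory prepulse at 5, 10 and 15 decibels. Results were expressed as mean (+SEM) percent prepulse inhibition and compared with PCP-treated controls given 0 mg/kg drug.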

[10] = In vitro liver microsomal stability; type: in vitro ADME, rat; conditions: 4 μM compound, 37 °C, 30 minutes
[11] = In vitro liver microsomal stability; type: in vitro ADME, human; conditions: 4 μM compound, 37 °C, 30 minutes
[12] = test system: HEPG2 (liver) cell line; experiment: In vitro cytotoxicity, cell viability; type: cell-based; conditions: 48 h incubation, Cell-Titer Glo cell viability
[13] = test system: mice, rats and primates; conditions: cited from earlier work
[14] = poly (I:C) animal model of schizophrenia; cited from earlier work
[15] = In vitro microsomal stability of analogs; type: in vitro ADME, human
[16] = In vitro microsomal stability of analogs; type: in vitro ADME, mouse
[17] = test system: HEK293 (kidney) cell line; experiment: In vitro cytotoxicity, cell viability; type: cell-based; conditions: 48 h incubation, Cell-Titer Glo cell viability
[18] = test system: mice; experiment: Sensorimotor coordination on rotating rod after oral gavage; type: in vivo; conditions: oral gavage 40 mg/kg, rotating rod max 3 minutes, three time-points
[19] = cited from earlier work
[20] = cited from earlier work; remark: listed apart in the source
[21] = footnote b: compound not detected after 20 minutes
[22] = footnote d: assessed at 1-hour incubation time

C#Cc1ccc2c(c1)C(c1ccccc1F)=N[C@H](C)c1c(C(=O)OCC)ncn1-2 [compound 1]
Anxiolytic effect [1]: only a minimal anxiolytic effect
Liver microsomal stability (%-remaining) DLM [2]: 90.3%
Anxiolytic and antidepressant effects after UCMS ([3]; female mice): exhibited anxiolytic and antidepressant effects
Anxiolytic and antidepressant effects after UCMS ([3]; male mice): very weak or none at all
Anxiolytic effect [4]: only a minimal anxiolytic effect
Liver microsomal stability (%-remaining) MLM [5]: 59.1%
Effect on amphetamine-induced hyperactivity of the dopamine system [6]: successfully alleviate the hyperactivity of the dopamine system induced by amphetamine
Protection from 6 Hz electroshock-induced seizures ([7]; i.p. 150 mg/kg, various time points, 150 mg/kg): not effective at any time; also recorded: not able to protect mice from electroshock-induced seizures
Ataxia in rotarod assay [8]: neither 1 nor 2 produced significant ataxia
Reversal of PCP-induced PPI deficit [9]: failed to reach a significant effect; also recorded: not 1 reversed the PPI deficits
Liver microsomal stability (%-remaining) RLM [10]: 5.4%
Liver microsomal stability (%-remaining) HLM [11]: 100%
Liver microsomal stability (%-remaining) HLM ([11]; listed as SH-053-2'F-R-CH3 (1)): 100.0%

C#Cc1ccc2c(c1)C(c1ccccc1F)=N[C@@H](C)c1c(C(=O)OCC)ncn1-2 [compound 2]
Anxiolytic effect [1]: exerted anxiolytic effects
Liver microsomal stability (%-remaining) DLM [2]: 90.7%
Anxiolytic effect [4]: exerted anxiolytic effects
HEPG2 LD50 [12]: 73.5 ± 14.4 µM
Toxicity in pharmacological assays [13]: not toxic
Liver microsomal stability (%-remaining) MLM [5]: 66.5%
Protection from 6 Hz electroshock-induced seizures ([7]; i.p. 100 mg/kg, time points 1/4, 1/2, 1, 2, and 4 hours, 100 mg/kg): able to protect some subjects
Effect on amphetamine-induced hyperactivity [14]: successfully mitigated the amphetamine-induced hyperactivity
Microsomal stability (HLM) % remaining [15, 21]: < 5.0^b %
Microsomal stability (HLM) Half-life [15, 21]: < 5^b min
Microsomal stability (MLM) % remaining [16, 22]: 78.0 ± 0.2^d %
Microsomal stability (MLM) Half-life [16, 22]: 155 ± 9^d min
HEK293 LD50 [17]: 28.0 ± 4.1 µM
Ataxia in rotarod assay [8]: neither 1 nor 2 produced significant ataxia
Reversal of PCP-induced PPI deficit [9]: reversed PCP-induced prepulse inhibition (PPI) of acoustic startle; also recorded: significantly reversed the PPI deficit; also recorded: reversed the PPI deficits induced by PCP
Liver microsomal stability (%-remaining) RLM [10]: 6.0%
Liver microsomal stability (%-remaining) HLM [11]: 3%
Liver microsomal stability (%-remaining) HLM ([11]; listed as SH-053-2'F-S-CH3 (2)): 2.3%

C#Cc1ccc2c(c1)C(c1ccccc1F)=N[C@@H](C)c1c(C(=O)N(C)C)ncn1-2 [8f, (S)-8-Ethynyl-6-(2-fluorophenyl)-N,N,4-trimethyl-4H-benzo[f]imidazo[1,5-a][1,4]diazepine-3-carboxamide]
HEPG2 LD50 [12]: >400 µM
Effect on sensorimotor coordination (motor impairment, sedation/ataxia) [18]: only minor impairment
Activity in procognitive assay [19]: procognitive (A++ and C++)
Activity in antidepressant assay (forced swim test) [20]: active
half-life ([15]; human, liver microsomes): 59 ± 5 min
remaining at 1 h ([15]; human, liver microsomes, Microsomal stability (HLM) % remaining, footnote d: assessed at 1-hour incubation time): 41 ± 0.9%
half-life ([16]; mouse, liver microsomes): 24 ± 2 min
remaining at 1 h ([16]; mouse, liver microsomes, Microsomal stability (MLM) % remaining, footnote d: assessed at 1-hour incubation time): 19 ± 0.9%
HEK293 LD50 [17]: >400 µM
